The results in this text go back to ChEMBL document CHEMBL1126297, “Synthesis and evaluation of analogues of (Z)-1-(4-methoxyphenyl)-2-(3,4,5-trimethoxyphenyl)ethene as potential cytotoxic and antimitotic agents” (J Med Chem, 1992).

Bounds are passed on as bounds.

Common to all, as to assay type: functional
In one assay the test system is A549. Kind of assay: Compound was evaluated for cytotoxicity against human A-549 non-small cell lung cancer cell line. Conditions: read-out: ED50 (the source's name). In a few lines:
(§1)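 MTT colorimetric assay run in the Purdue Cell Culture Laboratory. Poorly water-soluble compounds were serially diluted in DMSO and added as 0.5 μL aliquots per well. Cells were incubated with compound for 6 days before MTT was added. […] The reported ED50 is the mean of two determinations.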

Another assay deals with MLM. As to the kind of experiment: Cytotoxicity against human MLM melanoma cell line. The conditions noted are these: read-out: ED50 (the source's name). In a few lines: as §1
Another assay concerns MCF7. Kind of assay: Cytotoxicity against human MCF-7 breast cancer cell line. Conditions: read-out: ED50 (the source's name). A digest of the protocol:
as §1

The next assay is filed under the species Bos taurus. As to the kind of experiment: Inhibition of tubulin polymerization. In a few lines:
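Bovine brain tubulin, purified to electrophoretic homogeneity, was preincubated at 37 °C with a range of compound concentrations and then chilled on ice. GTP was added and polymerization followed at 37 °C by turbidity at 350 nm. Extent was read at 20 min against two controls per experiment, and IC50 was determined graphically. Actives were run in ≥3 independent assays, inactives (IC50 > 40 μM) in ≥2.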

The next assay relates to HT-29. As to the kind of experiment: Cytotoxicity against human HT-29 colon cell line. Conditions: read-out: ED50 (the source's name). In a few lines: as §1
A further assay deals with SK-MEL-5. Kind of assay: Compound was evaluated for cytotoxicity against human SKMEL-5 melanoma cell line. The conditions noted are these: read-out: ED50 (the source's name). In a few lines:
as §1

Consider `CCN(CC)CCOC(=O)/C(=C/c1cccc(OC)c1)c1cc(OC)c(OC)c(OC)c1`, for which the EC50 in the assay on A549 was 7.7 µM; with MLM, over 25 µM; with MCF7 it was 10.4 µM; with HT-29 it was over 25 µM; with SK-MEL-5, 6.7 µM. The IC50 (commonly the point on the concentration scale where inhibition reaches its midpoint) in the assay listed under Bos taurus is over 40 µM.

On to `CCOc1ccc(CCc2cc(OC)c(OC)c(OC)c2)cc1`, for which the EC50 in the assay on A549 was found to be 0.19 µM; in the assay on MLM, 0.27 µM; in the assay on MCF7 it was 0.19 µM; in the assay with HT-29 it was 0.18 µM; with SK-MEL-5, 0.17 µM. The IC50 in the assay filed under Bos taurus was determined as 10 µM.

For `COc1ccc2cc3n(c(=O)c2c1)CCc1c-3cc(OC)c(OC)c1OC`, the EC50 with A549, in the assay on MLM, in the assay with MCF7, in the assay with HT-29 and in the assay on SK-MEL-5 was over 25 µM throughout. Further, in the assay filed under Bos taurus, the IC50 is over 40 µM.

As to `CCN(CC)CCOC(=O)/C(=C/c1ccc(OC)cc1)c1cc(OC)c(OC)c(OC)c1`, the EC50 is 1.8 µM in the assay on A549; over 25 µM in the assay with MLM; 2.1 µM with MCF7; 2.8 µM with HT-29; 2.7 µM in the assay with SK-MEL-5. In the assay listed under Bos taurus, the IC50 is over 40 µM.

Consider `COc1cc(/C=C\c2ccc(C)cc2)cc(OC)c1OC`, for which the EC50 was 0.00094 µM in the assay with A549; 0.0066 µM with MLM; 0.024 µM with MCF7; 0.0023 µM with HT-29; 0.00083 µM in the assay on SK-MEL-5. Besides, in the assay filed under Bos taurus, inhibition was half-maximal at 2 µM (IC50).

As to `COc1cc(/C=C\c2ccc(C(C)C)cc2)cc(OC)c1OC`, the EC50 is 1.4 µM in the assay with MCF7 and 2.4 µM with HT-29. In the assay filed under Bos taurus, this compound returned an IC50 of 12 µM.

Take `COc1ccc(C(=O)c2c3cc(OC)c(OC)c(OC)c3cc[n+]2C)cc1`: the EC50 in the assay with A549, in the assay with MLM, in the assay with MCF7, in the assay with HT-29 and in the assay with SK-MEL-5 was over 25 µM each time. In the assay listed under Bos taurus, this compound yielded an IC50 of over 40 µM.

For the compound `COc1ccc(CCc2cc(OC)c(OC)c(OC)c2)cc1`, the EC50 in the assay on A549 came to 1.8 µM; in the assay on MLM, 1.8 µM; in the assay with MCF7, 1.6 µM; in the assay on HT-29 it was 2.5 µM; in the assay on SK-MEL-5 it was 1.4 µM. In addition, in the assay listed under Bos taurus, half-maximal inhibition (IC50) required 7.9 µM.

Take `COc1ccc(/C=C\c2cc(OC)c(OC)c(OC)c2)cc1`: the EC50 in the assay with MLM was 1.6 µM; in the assay with HT-29, 2.6 µM; in the assay with SK-MEL-5, 2.6 µM. The same compound returned an IC50 in the assay filed under Bos taurus of 2.5 µM.

Turning to `COc1ccc2c(ccc3cc(OC)c(OC)c(OC)c32)c1`, the EC50 in the assay on A549, in the assay on MLM, with MCF7, in the assay on HT-29 and in the assay with SK-MEL-5 was over 25 µM each time. In addition, the IC50 in the assay filed under Bos taurus is over 40 µM.

On to `COC(=O)/C(=C/c1ccc(OC)cc1)c1cc(OC)c(OC)c(OC)c1`, for which the EC50 in the assay with A549 is 1.1 µM; in the assay with MLM, 9.6 µM; in the assay with MCF7, 2 µM; with HT-29 it was 0.5 µM; with SK-MEL-5, 6.4 µM. The half-inhibitory concentration (IC50) in the assay filed under Bos taurus is over 40 µM.

For the compound `CCCOc1ccc(/C=C\c2cc(OC)c(OC)c(OC)c2)cc1`, the EC50 in the assay on A549 was found to be 0.039 µM; in the assay on MLM, 0.065 µM; in the assay on MCF7, 0.66 µM; in the assay on HT-29, 0.028 µM; in the assay with SK-MEL-5, 0.014 µM. In the assay listed under Bos taurus, this compound showed an IC50 of 6 µM.

For the compound `COc1ccc(C2Cc3cc(OC)c(OC)c(OC)c3C2)cc1` (configuration not stated), the EC50 was over 25 µM with A549; over 25 µM in the assay on MLM; over 25 µM in the assay with MCF7; 12.8 µM in the assay on HT-29; 19.5 µM with SK-MEL-5. In the assay listed under Bos taurus, this compound yielded a concentration for half-maximal inhibition (IC50) of over 40 µM.

For the compound `COc1ccc(C(=O)c2nccc3c(OC)c(OC)c(OC)cc23)cc1`, the EC50 in the assay with A549, with MLM, with MCF7, with HT-29 and in the assay with SK-MEL-5 was over 25 µM throughout. The compound further yielded an IC50 in the assay listed under Bos taurus of over 40 µM.

As to `COc1cc(/C=C/c2ccc(SC)cc2)cc(OC)c1OC`, the EC50 in the assay with A549 came out at 0.47 µM; in the assay with MLM, 7.3 µM; with MCF7 it was 0.059 µM; in the assay on HT-29 it was 0.083 µM; with SK-MEL-5, 0.28 µM. The IC50 in the assay listed under Bos taurus is over 40 µM.

In the case of `COc1cc(CCc2ccc(OCCN(C)C)cc2)cc(OC)c1OC`, the EC50 with A549 is over 25 µM; with MLM it was over 25 µM; in the assay with MCF7, 10.3 µM; in the assay on HT-29, 9.8 µM; in the assay with SK-MEL-5 it was 11.4 µM. The compound further registered an IC50 in the assay filed under Bos taurus of over 40 µM.

As for `COc1cc(CCc2ccc(C)cc2)cc(OC)c1OC`, the EC50 with A549 came out at 0.18 µM; in the assay on MLM, 1.4 µM; in the assay on MCF7, 0.22 µM; in the assay with HT-29, 0.1 µM; in the assay on SK-MEL-5 it was 0.27 µM. In the assay filed under Bos taurus, this compound registered a half-maximal inhibitory concentration (IC50) of 21 µM.

Take `COc1ccc2ccc3cc(OC)c(OC)c(OC)c3c2c1`: the EC50 is over 25 µM in the assay with A549; over 25 µM in the assay with MLM; over 25 µM in the assay on MCF7; 1.1 µM in the assay with HT-29; 12.5 µM with SK-MEL-5. The compound further had a half-inhibitory concentration (IC50) in the assay listed under Bos taurus of over 40 µM.

For the compound `COc1cc2ccc3cccc(OC)c3c2c(OC)c1OC`, the EC50 came out at 5.7 µM in the assay on A549; 21.4 µM in the assay with MLM; 1.8 µM in the assay on MCF7; 1.9 µM in the assay on HT-29; 1.3 µM with SK-MEL-5. The compound also had a half-inhibitory concentration (IC50) in the assay listed under Bos taurus of over 40 µM.

Regarding `CNC(=O)/C(=C/c1ccc(OC)cc1)c1cc(OC)c(OC)c(OC)c1`, the EC50 in the assay with A549 amounted to 2.4 µM; with MLM, 93 µM; with MCF7 it was 5 µM; in the assay on HT-29, 2.6 µM; in the assay on SK-MEL-5, 2.4 µM. Besides, the midpoint of inhibition in the assay listed under Bos taurus, the IC50, lay at 35 µM.

In the case of `COc1ccc(/C=C/c2cc(OC)c(OC(C)=O)c(OC)c2)cc1`, the EC50 in the assay with A549 worked out at 16.4 µM; in the assay with MLM, 21 µM; in the assay on MCF7 it was 19.4 µM; in the assay with HT-29, 11.7 µM; in the assay with SK-MEL-5 it was 10.2 µM. For the same compound, in the assay listed under Bos taurus, the IC50 is over 40 µM.

For `CCOc1ccc(/C=C\c2cc(OC)c(OC)c(OC)c2)cc1`, the EC50 came out at 1.6 µM in the assay on A549, 9.6 µM with MCF7, 1.8 µM in the assay on HT-29 and 2.5 µM in the assay with SK-MEL-5. This compound returned an IC50 in the assay listed under Bos taurus of 2.7 µM.

Take `COc1ccc(C(O)c2cc(OC)c(OC)c(OC)c2)cc1` (configuration not stated): the EC50 came to 1.5 µM in the assay with A549; 16.8 µM in the assay on MLM; 1.9 µM with MCF7; 1.2 µM in the assay on HT-29; 1.5 µM in the assay with SK-MEL-5. In the assay listed under Bos taurus, the IC50 was over 40 µM.

For `COc1ccc(C(Cc2cc(OC)c(OC)c(OC)c2)C(=O)O)cc1` (configuration not stated), the EC50 was 14.3 µM in the assay on A549; over 25 µM with MLM; over 25 µM with MCF7; 9.4 µM with HT-29; 7.4 µM with SK-MEL-5. Besides, the concentration for half-maximal inhibition (IC50) in the assay listed under Bos taurus is over 40 µM.

Consider `CCOc1ccc(/C=C/c2cc(OC)c(OC)c(OC)c2)cc1`, for which the figures for the EC50 in the assay on MCF7, in the assay with HT-29 and with SK-MEL-5 were 7.5 µM, 1.49 µM and 1.17 µM, respectively. This compound also had an IC50 in the assay listed under Bos taurus of over 40 µM.

For the compound `COc1ccc(/C=C\c2cc(OC)c(OC)c(OC)c2)cc1O` [COMBRETASTATIN A4], the EC50 in the assay on A549 worked out at 0.00032 µM; in the assay on MLM it was 0.00043 µM; in the assay on MCF7 it was 0.0056 µM; with HT-29, 0.01 µM; in the assay with SK-MEL-5, 0.00014 µM.
